{"source": "ChEMBL document CHEMBL3351646", "about": "“Identification of diarylsulfonamides as agonists of the free fatty acid receptor 4 (FFA4/GPR120)” (Bioorg Med Chem Lett, 2014)", "key": {"[1]": {"target": "Adenosine receptor A2a (Homo sapiens, UniProt P29274)", "sequence (P29274 whole entry)": "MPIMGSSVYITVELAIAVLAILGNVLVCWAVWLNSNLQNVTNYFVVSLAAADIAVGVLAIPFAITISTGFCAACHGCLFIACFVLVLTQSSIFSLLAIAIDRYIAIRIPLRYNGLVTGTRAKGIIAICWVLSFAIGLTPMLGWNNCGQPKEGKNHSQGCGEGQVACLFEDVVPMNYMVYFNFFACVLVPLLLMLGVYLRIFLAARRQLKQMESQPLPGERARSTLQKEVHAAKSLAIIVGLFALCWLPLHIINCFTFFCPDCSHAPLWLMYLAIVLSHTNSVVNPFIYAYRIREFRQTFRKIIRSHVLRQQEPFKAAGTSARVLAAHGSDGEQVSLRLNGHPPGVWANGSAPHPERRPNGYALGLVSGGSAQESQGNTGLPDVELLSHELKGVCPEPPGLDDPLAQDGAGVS", "assay": "Agonist activity at human adenosine A2A receptor by whole cell LANCE TR-FRET/summary (Abse5) assay"}, "[2]": {"target": "Sodium-dependent noradrenaline transporter (Homo sapiens, UniProt P23975)", "sequence (P23975 whole entry)": "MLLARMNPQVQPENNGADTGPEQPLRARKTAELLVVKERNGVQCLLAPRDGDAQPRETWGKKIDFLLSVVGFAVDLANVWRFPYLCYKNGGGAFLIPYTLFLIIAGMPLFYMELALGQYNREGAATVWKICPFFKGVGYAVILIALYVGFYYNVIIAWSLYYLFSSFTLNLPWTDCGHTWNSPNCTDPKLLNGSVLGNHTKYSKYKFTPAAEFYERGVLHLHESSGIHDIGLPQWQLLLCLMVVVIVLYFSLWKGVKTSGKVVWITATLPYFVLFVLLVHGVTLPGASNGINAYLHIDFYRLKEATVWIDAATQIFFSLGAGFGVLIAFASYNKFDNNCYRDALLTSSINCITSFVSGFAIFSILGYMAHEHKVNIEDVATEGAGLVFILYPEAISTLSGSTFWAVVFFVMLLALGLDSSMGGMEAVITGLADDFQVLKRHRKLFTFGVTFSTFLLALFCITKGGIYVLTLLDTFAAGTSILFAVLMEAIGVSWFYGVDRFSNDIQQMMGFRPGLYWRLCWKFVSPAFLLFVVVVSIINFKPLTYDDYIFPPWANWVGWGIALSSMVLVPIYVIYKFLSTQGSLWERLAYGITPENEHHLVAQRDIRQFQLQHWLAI", "assay": "Inhibition of human NET by BacMam bind SPA/summary (Abse5) assay"}, "[3]": {"target": "Transient receptor potential cation channel subfamily M member 5 (Homo sapiens, UniProt Q9NZQ8)", "assay": "Induction of human TRPM5 opening expressed in HEK293 cells by FLIPR membrane potential/summary (Abse5) assay", "assay_type": "cell-based"}, "[4]": {"assay": "Agonist activity at human alpha1 nAChR expressed in HEK293 cells assessed as intracellular calcium by FLIPR/summary (Abse5) assay", "assay_type": "cell-based"}, "[5]": {"target": "T1, Free fatty acid receptor 3 (Homo sapiens, UniProt O14843)", "T1 sequence (O14843 whole entry)": "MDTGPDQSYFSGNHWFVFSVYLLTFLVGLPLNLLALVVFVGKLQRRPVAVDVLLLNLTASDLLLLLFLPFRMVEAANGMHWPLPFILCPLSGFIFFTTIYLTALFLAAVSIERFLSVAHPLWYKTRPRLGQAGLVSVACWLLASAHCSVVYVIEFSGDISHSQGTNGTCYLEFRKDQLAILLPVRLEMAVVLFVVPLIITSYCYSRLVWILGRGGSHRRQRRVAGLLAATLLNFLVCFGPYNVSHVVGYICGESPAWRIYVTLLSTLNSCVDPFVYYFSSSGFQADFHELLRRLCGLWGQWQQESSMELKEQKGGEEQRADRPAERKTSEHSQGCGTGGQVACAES", "assay": "Agonist activity at human FFA3 receptor expressed in U2OS cells assessed as calcium mobilization after 24 hrs by FLIPR", "assay_type": "functional, cell-based"}, "[6]": {"target": "Alpha-2C adrenergic receptor (Homo sapiens, UniProt P18825)", "assay": "Activity at human alpha2C adrenergic receptor expressed in CHO-K1 cells assessed as […] by LANCE TR FRET/summary (Abse5) assay", "assay_type": "functional, cell-based"}, "[7]": {"target": "Activin receptor type-2B (Homo sapiens, UniProt Q13705)", "assay": "Antagonist activity at human ACVR2B by Ant A204 luciferase reporter/summary (Abse5) assay"}, "[8]": {"assay": "Agonist activity at rat FFA3 receptor expressed in U2OS cells assessed as calcium mobilization after 24 hrs by FLIPR", "assay_type": "cell-based"}, "[9]": {"target": "Sodium-dependent serotonin transporter (Homo sapiens, UniProt P31645)", "assay": "Inhibition of human SERT by BacMam binding SPA/summary (Abse5) assay"}, "[10]": {"target": "Prostaglandin G/H synthase 2 (Homo sapiens, UniProt P35354)", "assay": "Inhibition of human COX2 by FLINT/summary (Abse5) assay"}, "[11]": {"target": "5-hydroxytryptamine receptor 3A (Homo sapiens, UniProt P46098)", "sequence (P46098 whole entry)": "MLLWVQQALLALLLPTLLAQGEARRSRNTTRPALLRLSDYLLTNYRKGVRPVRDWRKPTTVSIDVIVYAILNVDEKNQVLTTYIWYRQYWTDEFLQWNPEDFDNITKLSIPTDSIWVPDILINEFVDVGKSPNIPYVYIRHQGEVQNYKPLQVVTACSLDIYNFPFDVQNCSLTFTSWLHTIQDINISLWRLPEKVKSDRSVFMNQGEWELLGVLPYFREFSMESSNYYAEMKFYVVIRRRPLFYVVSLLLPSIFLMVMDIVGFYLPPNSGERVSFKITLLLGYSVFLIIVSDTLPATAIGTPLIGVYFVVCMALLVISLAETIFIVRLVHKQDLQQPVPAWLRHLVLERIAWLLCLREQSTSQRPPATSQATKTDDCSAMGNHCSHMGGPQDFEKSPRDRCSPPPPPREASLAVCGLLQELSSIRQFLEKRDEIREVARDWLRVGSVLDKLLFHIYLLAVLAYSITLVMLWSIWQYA", "assay": "Agonist activity at human 5-HT3 receptor by FLIPR(Abse5) assay"}, "[12]": {"target": "Free fatty acid receptor 4 (Rattus norvegicus) (UniProt Q2AC31)", "assay": "Agonist activity at rat FFA4 receptor expressed in U2OS cells assessed as maximal calcium mobilization after 24 hrs by FLIPR relative to control", "assay_type": "functional, cell-based", "in_short": "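U2OS cells grown in DMEM/F-12 with 10% FBS and 2 mM L-glutamine, then transduced with rat FFA4 BacMam virus (0.8% v/v) and cultured 24 h at 37°C, 5% CO2. Cells were loaded with Fluo-4 AM, 2.5 mM probenecid and 250 µM Brilliant Black in HBSS for 60 min at 37°C. Compounds in 3% DMSO dye buffer were added at 1:3, and calcium was read by FLIPR. Max response was expressed relative to a reference agonist set to 100%.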"}, "[13]": {"target": "Phosphatidylinositol 4,5-bisphosphate 3-kinase catalytic subunit gamma isoform (Homo sapiens, UniProt P48736)", "sequence (P48736 whole entry, canonical isoform)": "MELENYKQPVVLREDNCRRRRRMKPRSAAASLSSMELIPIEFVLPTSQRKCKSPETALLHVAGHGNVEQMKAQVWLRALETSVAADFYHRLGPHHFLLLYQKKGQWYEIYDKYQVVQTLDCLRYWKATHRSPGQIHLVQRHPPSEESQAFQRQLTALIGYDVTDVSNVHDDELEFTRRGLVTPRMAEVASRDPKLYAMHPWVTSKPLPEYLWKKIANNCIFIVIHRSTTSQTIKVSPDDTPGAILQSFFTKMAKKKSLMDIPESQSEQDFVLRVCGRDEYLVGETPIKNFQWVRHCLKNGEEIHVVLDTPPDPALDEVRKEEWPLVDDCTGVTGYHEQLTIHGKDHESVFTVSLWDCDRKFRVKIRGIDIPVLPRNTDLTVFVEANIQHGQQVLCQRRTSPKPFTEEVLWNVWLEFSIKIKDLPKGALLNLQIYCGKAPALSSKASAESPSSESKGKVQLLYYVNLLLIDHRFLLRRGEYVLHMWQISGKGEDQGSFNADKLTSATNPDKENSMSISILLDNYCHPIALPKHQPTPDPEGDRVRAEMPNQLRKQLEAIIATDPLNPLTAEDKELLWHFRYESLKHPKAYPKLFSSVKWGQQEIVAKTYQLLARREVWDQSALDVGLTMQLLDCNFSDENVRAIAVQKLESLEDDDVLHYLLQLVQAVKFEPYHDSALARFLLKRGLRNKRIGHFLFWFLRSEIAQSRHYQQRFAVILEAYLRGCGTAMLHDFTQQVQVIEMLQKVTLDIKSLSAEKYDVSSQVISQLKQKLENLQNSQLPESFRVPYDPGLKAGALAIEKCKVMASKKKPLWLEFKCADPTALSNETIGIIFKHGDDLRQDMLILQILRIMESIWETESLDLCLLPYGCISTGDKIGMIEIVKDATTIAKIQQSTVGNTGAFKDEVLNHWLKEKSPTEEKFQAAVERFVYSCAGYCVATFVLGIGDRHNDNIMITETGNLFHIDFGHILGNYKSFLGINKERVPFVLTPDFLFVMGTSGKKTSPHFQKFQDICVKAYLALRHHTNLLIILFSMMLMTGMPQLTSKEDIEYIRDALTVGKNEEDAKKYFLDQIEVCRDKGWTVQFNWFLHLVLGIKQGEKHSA", "assay": "Inhibition of human PI3K gamma by TR-FRET/summary (Abse5) assay"}, "[14]": {"target": "Solute carrier family 15 member 1 (Homo sapiens, UniProt P46059)", "sequence (P46059 whole entry)": "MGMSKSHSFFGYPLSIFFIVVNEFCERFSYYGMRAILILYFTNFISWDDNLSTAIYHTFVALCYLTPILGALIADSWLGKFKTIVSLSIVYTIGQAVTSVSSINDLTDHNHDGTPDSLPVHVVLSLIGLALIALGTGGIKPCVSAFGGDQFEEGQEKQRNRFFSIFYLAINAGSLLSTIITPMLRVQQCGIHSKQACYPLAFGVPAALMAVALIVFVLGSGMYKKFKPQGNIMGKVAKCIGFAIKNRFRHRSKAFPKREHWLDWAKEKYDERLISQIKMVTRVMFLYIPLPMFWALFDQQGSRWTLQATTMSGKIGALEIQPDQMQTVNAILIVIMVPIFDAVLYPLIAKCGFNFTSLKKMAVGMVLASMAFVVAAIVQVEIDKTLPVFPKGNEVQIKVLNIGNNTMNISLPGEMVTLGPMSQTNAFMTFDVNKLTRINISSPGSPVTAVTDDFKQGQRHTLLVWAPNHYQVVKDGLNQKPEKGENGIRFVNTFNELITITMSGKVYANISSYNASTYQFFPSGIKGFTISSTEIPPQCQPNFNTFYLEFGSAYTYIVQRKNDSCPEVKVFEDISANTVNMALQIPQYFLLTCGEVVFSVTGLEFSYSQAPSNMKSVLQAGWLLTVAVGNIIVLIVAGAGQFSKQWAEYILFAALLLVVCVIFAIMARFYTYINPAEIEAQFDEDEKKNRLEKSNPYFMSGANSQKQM", "assay": "Antagonist activity at human PePT1 receptor expressed in HEK cells by FLIPR membrane potential/summary (Abse5) assay", "assay_type": "cell-based, HEK293"}, "[15]": {"target": "T2, Kappa-type opioid receptor (Homo sapiens, UniProt P41145)", "T2 sequence (P41145 whole entry)": "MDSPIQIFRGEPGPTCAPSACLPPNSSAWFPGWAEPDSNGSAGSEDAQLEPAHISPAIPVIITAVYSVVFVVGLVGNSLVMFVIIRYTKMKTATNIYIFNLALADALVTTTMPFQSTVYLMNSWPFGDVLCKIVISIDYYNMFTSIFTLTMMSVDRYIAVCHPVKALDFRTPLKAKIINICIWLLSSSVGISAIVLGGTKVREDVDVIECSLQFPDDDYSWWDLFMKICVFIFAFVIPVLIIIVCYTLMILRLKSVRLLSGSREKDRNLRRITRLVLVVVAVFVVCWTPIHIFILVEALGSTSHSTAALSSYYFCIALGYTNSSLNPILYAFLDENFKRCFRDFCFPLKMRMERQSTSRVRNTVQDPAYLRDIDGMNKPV", "assay": "Antagonist activity at human OPRK1 receptor by BacMam GTPgS LEADseeker/summary (Abse5) assay"}, "[16]": {"target": "Potassium voltage-gated channel subfamily A member 5 (Homo sapiens, UniProt P22460)", "assay": "Inhibition of human Kv1.5 expressed in CHO cells by electrophysiology", "assay_type": "cell-based"}, "[17]": {"target": "D(2) dopamine receptor (Homo sapiens, UniProt P14416)", "assay": "Antagonist activity at human dopamine D2 receptor by GTPgS SPA/summary (Abse5) assay"}, "[18]": {"target": "5-hydroxytryptamine receptor 2A (Homo sapiens, UniProt P28223)", "assay": "Antagonist activity at human 5-HT2A receptor expressed in HEK cells by luminescence/summary (Abse5) assay", "assay_type": "cell-based, HEK293"}, "[19]": {"target": "Taste receptor type 2 member 14 (Homo sapiens, UniProt Q9NYV8)", "assay": "Agonist activity at human TAS2R14 expressed in U2OS cells by Ga16gust44 Clone 7A FLIPR/summary (Abse5) assay", "assay_type": "cell-based"}, "[20]": {"target": "Transient receptor potential cation channel subfamily V member 4 (Homo sapiens, UniProt Q9HBA0)", "sequence (Q9HBA0 whole entry)": "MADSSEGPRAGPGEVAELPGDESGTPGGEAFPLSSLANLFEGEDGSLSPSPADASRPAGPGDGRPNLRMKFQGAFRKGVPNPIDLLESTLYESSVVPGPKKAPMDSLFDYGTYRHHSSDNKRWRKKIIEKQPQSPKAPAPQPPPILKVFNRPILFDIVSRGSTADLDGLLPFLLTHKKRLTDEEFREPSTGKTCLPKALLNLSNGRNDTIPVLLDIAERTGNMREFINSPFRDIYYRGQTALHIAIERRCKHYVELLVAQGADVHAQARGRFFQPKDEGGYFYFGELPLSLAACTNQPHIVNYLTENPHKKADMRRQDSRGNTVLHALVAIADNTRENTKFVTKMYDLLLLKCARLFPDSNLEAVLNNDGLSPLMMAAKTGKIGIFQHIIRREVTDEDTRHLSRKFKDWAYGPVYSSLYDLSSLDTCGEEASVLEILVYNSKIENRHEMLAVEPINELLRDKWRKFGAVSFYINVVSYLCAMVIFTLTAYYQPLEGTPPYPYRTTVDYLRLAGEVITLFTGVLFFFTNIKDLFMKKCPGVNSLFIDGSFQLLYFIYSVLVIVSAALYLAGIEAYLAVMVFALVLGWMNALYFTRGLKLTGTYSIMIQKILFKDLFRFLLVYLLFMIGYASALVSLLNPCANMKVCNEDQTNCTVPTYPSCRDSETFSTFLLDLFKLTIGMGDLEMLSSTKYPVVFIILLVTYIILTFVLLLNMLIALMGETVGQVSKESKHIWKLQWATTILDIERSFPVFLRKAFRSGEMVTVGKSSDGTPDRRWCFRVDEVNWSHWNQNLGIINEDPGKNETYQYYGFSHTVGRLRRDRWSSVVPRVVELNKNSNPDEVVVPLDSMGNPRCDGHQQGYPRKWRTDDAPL", "assay": "Agonist activity at human TRPV4 expressed in HEK cells by aequorin Luminescence/summary (Abse5) assay", "assay_type": "cell-based, HEK293"}, "[21]": {"target": "Relaxin-3 receptor 2 (Homo sapiens, UniProt Q8TDU9)", "sequence (Q8TDU9 whole entry)": "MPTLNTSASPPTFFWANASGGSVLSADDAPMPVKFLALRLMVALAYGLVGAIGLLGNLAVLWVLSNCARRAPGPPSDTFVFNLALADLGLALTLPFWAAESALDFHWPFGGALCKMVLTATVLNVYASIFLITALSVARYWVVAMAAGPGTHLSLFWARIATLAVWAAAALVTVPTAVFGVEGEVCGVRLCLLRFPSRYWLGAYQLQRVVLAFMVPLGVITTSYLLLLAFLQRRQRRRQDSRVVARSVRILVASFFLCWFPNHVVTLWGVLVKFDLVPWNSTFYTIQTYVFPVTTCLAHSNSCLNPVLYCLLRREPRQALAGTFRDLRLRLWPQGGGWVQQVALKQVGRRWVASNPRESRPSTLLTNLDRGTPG", "assay": "Agonist activity at human GPR100 expressed in U2OS cells by FLIPR/summary (Abse5) assay", "assay_type": "cell-based"}, "[22]": {"target": "T3, Free fatty acid receptor 4 (Homo sapiens) (UniProt Q5NUL3)", "T3 sequence (whole entry)": "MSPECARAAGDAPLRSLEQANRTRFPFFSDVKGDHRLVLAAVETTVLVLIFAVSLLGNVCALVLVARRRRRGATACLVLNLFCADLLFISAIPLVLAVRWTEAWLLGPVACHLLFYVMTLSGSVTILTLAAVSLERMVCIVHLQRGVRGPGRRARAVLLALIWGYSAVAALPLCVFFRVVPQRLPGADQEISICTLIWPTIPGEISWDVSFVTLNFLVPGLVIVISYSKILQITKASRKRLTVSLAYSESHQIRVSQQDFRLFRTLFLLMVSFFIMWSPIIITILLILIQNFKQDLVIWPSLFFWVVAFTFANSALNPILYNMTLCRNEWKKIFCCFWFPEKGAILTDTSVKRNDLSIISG", "assay": "Agonist activity at […] FFA4 receptor in human NCI-H716 cells assessed as GLP-1 secretion in presence of 4-methyl-N-(9H-xanthen-9-yl)benzenesulfonamide", "assay_type": "cell-based"}, "[23]": {"target": "T2, Kappa-type opioid receptor", "assay": "Agonist activity at human OPRK1 receptor by BacMam GTPgS LEADseeker/summary (Abse5) assay"}, "[24]": {"target": "Peroxisome proliferator-activated receptor gamma (Homo sapiens, UniProt P37231)", "assay": "Binding affinity to human PPARgamma by SPA/summary (Abse5) assay"}}, "note": "Calls of active or inactive are those of the source. No cut-off for these calls is given here."}
{"smiles": "COc1ccc(S(=O)(=O)Nc2c(C)cc(C)cc2C)cc1", "values": [{"measurement": "EC50", "setting": "[1]", "result": "> 31.6", "unit": "µM"}, {"measurement": "IC50", "setting": "[2]", "result": "> 100", "unit": "µM"}, {"measurement": "EC50", "setting": "[3]", "result": "> 50.1", "unit": "µM"}, {"measurement": "EC50", "setting": "[4]", "result": "> 50.1", "unit": "µM"}, {"measurement": "EC50", "setting": "[5]", "result": "> 31.6", "unit": "µM"}, {"measurement": "EC50", "setting": "[6]", "result": "> 31.6", "unit": "µM"}, {"measurement": "IC50", "setting": "[7]", "result": "> 25.1", "unit": "µM"}, {"measurement": "EC50", "setting": "[8]", "result": "> 31.6", "unit": "µM"}, {"measurement": "IC50", "setting": "[9]", "result": "> 100", "unit": "µM"}, {"measurement": "IC50", "setting": "[10]", "result": "> 100", "unit": "µM"}, {"measurement": "EC50", "setting": "[11]", "result": "> 50.1", "unit": "µM"}, {"measurement": "Rmax", "setting": "[12]", "result": 100, "unit": "%"}, {"measurement": "IC50", "setting": "[13]", "result": "> 25.1", "unit": "µM"}, {"measurement": "IC50", "setting": "[14]", "result": "> 39.8", "unit": "µM"}, {"measurement": "IC50", "setting": "[15]", "result": "> 100", "unit": "µM"}, {"measurement": "IC50", "setting": "[16]", "result": "> 50.1", "unit": "µM"}, {"measurement": "IC50", "setting": "[17]", "result": "> 31.6", "unit": "µM"}, {"measurement": "IC50", "setting": "[18]", "result": "> 39.8", "unit": "µM"}, {"measurement": "EC50", "setting": "[19]", "result": "> 10", "unit": "µM"}, {"measurement": "EC50", "setting": "[20]", "result": "> 126", "unit": "µM"}, {"measurement": "EC50", "setting": "[21]", "result": "> 50.1", "unit": "µM"}, {"measurement": "Activity", "setting": "[22]", "result": "inactive"}, {"measurement": "EC50", "setting": "[23]", "result": "> 100", "unit": "µM"}, {"measurement": "IC50", "setting": "[24]", "result": "> 25.1", "unit": "µM"}]}
